Laboratory results published in ChEMBL document CHEMBL1759947, “Synthesis and evaluation of arylquinones as BACE1 inhibitors, β-amyloid peptide aggregation inhibitors, and destabilizers of preformed β-amyloid fibrils” (Bioorg Med Chem Lett, 2011).

Experiments:
Beta-secretase 1 = Beta-secretase 1 (Homo sapiens, UniProt P56817); test: Inhibition of human recombinant BACE1 preincubated after 1 hr by fluorescence assay
SH-SY5Y = test: Cytotoxicity against human SH-SY5Y cells up to 20 uM for 24 hrs by MTT assay; type: cell-based
In short: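 SH-SY5Y neuroblastoma cells; viability by mitochondrial reduction of MTT to formazan, reported as percent cell death at a single concentration.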

[1] = Induction of amyloid beta (25 to 35) disaggregation after 4 days by Thioflavin-T fluorescence assay
In short: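 Aβ(25–35) first held at 37 °C for 4 days to form fibrils, then exposed to quinone for another 4 days at 37 °C; remaining fibrils measured by thioflavin-T fluorescence (ex 448/em 483 nm) with ThT blank subtracted; IC50 derived.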

[2] = Inhibition of amyloid beta (25 to 35) aggregation for 4 days by Thioflavin-T fluorescence assay
In short: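 Aβ(25–35) dissolved at 1 mM in PBS (stock), diluted, mixed with quinone and held at 37 °C for 4 days; aggregation read by thioflavin-T fluorescence (ex 448/em 483 nm) after subtracting a ThT blank; IC50 derived.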

Chain of Beta-secretase 1 (P56817 whole entry): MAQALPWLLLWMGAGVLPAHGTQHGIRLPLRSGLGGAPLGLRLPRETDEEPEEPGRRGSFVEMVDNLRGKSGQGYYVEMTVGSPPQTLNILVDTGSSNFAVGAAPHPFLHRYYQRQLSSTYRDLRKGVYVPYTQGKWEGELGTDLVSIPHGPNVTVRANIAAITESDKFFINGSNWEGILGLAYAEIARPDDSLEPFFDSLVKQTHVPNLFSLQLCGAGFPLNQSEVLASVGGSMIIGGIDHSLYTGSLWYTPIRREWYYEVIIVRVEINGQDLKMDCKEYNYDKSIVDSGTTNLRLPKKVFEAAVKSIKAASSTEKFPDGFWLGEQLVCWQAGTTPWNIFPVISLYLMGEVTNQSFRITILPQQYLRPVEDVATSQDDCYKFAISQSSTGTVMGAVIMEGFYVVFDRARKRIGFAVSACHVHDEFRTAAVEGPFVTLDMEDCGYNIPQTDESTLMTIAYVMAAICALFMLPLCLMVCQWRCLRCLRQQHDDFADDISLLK

SMILES | IC50 (Beta-secretase 1) | IC50 [1] | IC50 [2] | IC50 ([2]; read-out: IC50) | IC50 ([1]; read-out: IC50) | Activity (SH-SY5Y)
O=C1C(c2ccccc2)=CC(=O)c2c(O)cccc21 | 12.6 µM | Not Active | Not Active | – | – | Non-toxic
O=C1C(c2ccc(O)cc2)=CC(=O)c2c(O)cccc21 | 16.1 µM | Not Active | Not Active | – | – | Non-toxic
O=C1C=C(c2ccccc2)C(=O)C=C1c1ccccc1 | – | – | – | – | – | Toxic
O=C1C=C(c2ccc(F)cc2)C(=O)C=C1c1ccccc1 | – | – | – | – | – | 78.08%
COc1ccc(C2=CC(=O)C(c3ccccc3)=CC2=O)cc1 | – | – | – | – | – | 56.29%
COc1ccc(C2=CC(=O)C(c3ccc(F)cc3)=CC2=O)cc1 | – | – | – | – | – | 66.22%
COc1ccc(C2=CC(=O)C(c3ccc(OC)cc3)=CC2=O)cc1 | 23.3 µM | – | – | 6.37 µM | 7.15 µM | Non-toxic
O=C1C=C(c2ccccc2)C(=O)C(c2ccccc2)=C1 | 11.4 µM | – | – | 9.28 µM | 9 µM | Non-toxic
O=C1C=C(c2ccccc2)C(=O)C(c2ccc(C(F)(F)F)cc2)=C1 | – | – | – | – | – | 100%
COc1ccc(C2=CC(=O)C=C(c3ccccc3)C2=O)cc1 | 13.4 µM | – | – | 9.56 µM | 7.87 µM | Non-toxic
COc1ccc(C2=CC(=O)C=C(c3ccc(F)cc3)C2=O)cc1 | – | – | – | – | – | 62.5%
Oc1cc(-c2ccccc2)c(O)cc1-c1ccccc1 | 16 µM | – | – | > 50 µM | 14.3 µM | Non-toxic
COc1ccc(-c2cc(OC(C)=O)c(-c3ccc(OC)cc3)cc2OC(C)=O)cc1 | 23.9 µM | – | Not Active | – | > 50 µM | Non-toxic
CC(=O)Oc1cc(-c2ccc(C(F)(F)F)cc2)c(OC(C)=O)cc1-c1ccccc1 | – | – | – | > 50 µM | > 50 µM | Non-toxic
CC(=O)Oc1cc(-c2ccccc2)c(OC(C)=O)c(-c2ccccc2)c1 | 20 µM | Not Active | Not Active | – | – | Non-toxic

The next lines start with results.

IC50 (Beta-secretase 1) | IC50 [1] | IC50 [2] | IC50 ([2]; read-out: IC50) | IC50 ([1]; read-out: IC50) | SMILES | Activity (SH-SY5Y)
9.33 µM | Not Active | Not Active | – | – | O=C1C=C(c2ccccc2)C(=O)c2ccccc21 | Non-toxic
8.22 µM | Not Active | Not Active | – | – | O=C1C=C(c2ccc(O)cc2)C(=O)c2ccccc21 | Non-toxic
11.2 µM | Not Active | – | 22.6 µM | – | COc1ccc(C2=CC(=O)c3c(OC)cccc3C2=O)cc1 | Non-toxic
8.98 µM | Not Active | Not Active | – | – | O=C1C=C(c2ccccc2)C(=O)c2c(O)cccc21 | Non-toxic
10.3 µM | – | – | 16.6 µM | 5.05 µM | COc1cccc2c1C(=O)C(c1ccc(O)cc1)=CC2=O | Non-toxic
6.52 µM | – | – | 14.2 µM | 12.3 µM | O=C1C=C(c2ccc(C(F)(F)F)cc2)C(=O)C=C1c1ccccc1 | Non-toxic
9.1 µM | – | – | 17.8 µM | 8.24 µM | COc1ccc(-c2cc(O)cc(-c3ccccc3)c2O)cc1 | Non-toxic
11.1 µM | Not Active | Not Active | – | – | COc1ccc(-c2cc(OC(C)=O)cc(-c3ccccc3)c2OC(C)=O)cc1 | Non-toxic
11.3 µM | Not Active | Not Active | – | – | COc1ccc(-c2cc(O)cc(-c3ccccc3)c2OC(C)=O)cc1 | Non-toxic
